# High-throughput results from PubChem.
# V1aR counter: activates human V1a receptor in oxytocin agonist counter-screen. P37288. CHO-V1R cells, Fluo-8 calcium fluorescence, agonist mode; 0% DMSO, 100% 3 nM vasopressin. activation, % at 3 µM. actives 0.25% (n = 320,000);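 active = activation above the mean activation of all tested compounds plus 3 SD, per screening run, cut at about 20% in these data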;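 also: signal is peak over basal fluorescence ratio across a 100 second FLIPR read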
# OXTR agonist: activates the human oxytocin receptor; AID 2435; activation, % at 3 µM; CHO-OTR cells, Fluo-8 calcium fluorescence; normalized: DMSO 0%, oxytocin 100%; actives 0.32% (n = 320,000); P30559;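 active = activation above the mean of all tested compounds plus 3 SD, cutoff set per screening run, cut at about 20% in these data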;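 also: peak over basal fluorescence ratio from a 100 s FLIPR kinetic read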
# Target sequence (P30559 whole entry, looked up): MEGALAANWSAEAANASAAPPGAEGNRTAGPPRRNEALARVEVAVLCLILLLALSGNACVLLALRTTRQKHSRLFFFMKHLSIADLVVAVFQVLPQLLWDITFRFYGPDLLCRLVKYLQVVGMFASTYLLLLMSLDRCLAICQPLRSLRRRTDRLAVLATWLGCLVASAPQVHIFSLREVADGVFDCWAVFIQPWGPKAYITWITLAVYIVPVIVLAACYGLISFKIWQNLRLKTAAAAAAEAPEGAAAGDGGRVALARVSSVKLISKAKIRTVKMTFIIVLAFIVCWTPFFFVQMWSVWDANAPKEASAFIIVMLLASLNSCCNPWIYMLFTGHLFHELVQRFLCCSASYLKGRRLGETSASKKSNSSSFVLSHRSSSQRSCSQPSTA
# TAAR1 antagonist: human TAAR1 antagonism | CHO RD-HGA16 TAAR1, Fluo-8 calcium fluorescence, antagonist | AID 624466 | actives 1.5% (n = 360,000) | Q96RJ0 | inhibition, % at 3 µM;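 active = inhibition above a per-plate cutoff, the mean inhibition of test compounds on that plate plus 3 SD, cut at about 49% in these data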;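 also: 0% = DMSO plus EC80 beta-PEA response and 100% = DMSO alone without agonist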
# Target sequence (Q96RJ0 whole entry, looked up): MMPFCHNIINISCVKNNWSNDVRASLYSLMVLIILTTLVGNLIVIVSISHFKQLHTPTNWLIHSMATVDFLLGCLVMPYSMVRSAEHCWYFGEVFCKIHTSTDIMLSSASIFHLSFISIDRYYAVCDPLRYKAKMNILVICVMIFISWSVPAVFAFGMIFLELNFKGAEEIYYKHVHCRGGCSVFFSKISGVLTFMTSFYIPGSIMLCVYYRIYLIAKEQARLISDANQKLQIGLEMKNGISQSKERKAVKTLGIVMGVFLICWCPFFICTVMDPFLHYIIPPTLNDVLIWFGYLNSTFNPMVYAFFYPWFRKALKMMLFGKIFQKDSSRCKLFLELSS
#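 Test system – hTAAR1-expressing CHO RD-HGA16 cells, Gα16-coupled · Also added – β-PEA at EC80 concentration, post-compound challenge · Compound – 3 µM, single point · Incubation – dye loading 75 min at 37 °C, then 30 min room temperature · Measured by – Fluo-8 intracellular calcium dye fluorescence, real-time kinetic reads · Benchmarks – vehicle and agonist controls · Replicates – singlicate, one well per test compound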
# OXTR potentiator: human OXTR potentiation | actives 0.061% (n = 320,000) | P30559 | AID 2445 | CHO-OTR cells, Fluo-8 calcium fluorescence, potentiator mode; 0% = oxytocin EC15, 100% = EC100 | activation, % at 3 µM;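 active = activation above that plate's cutoff, the mean activation of tested compounds plus 3 SD, cut at about 6.6% in these data, passing the limit was not always enough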;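 also: 100% uses oxytocin at 75 nM as the full agonist control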
#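 Measured by – Fluo-8 calcium dye fluorescence · Test system – human OTR in CHO cells · Dosing – one concentration, 3.0 µM compound · Controls – EC15 oxytocin alone as 0%, 75 nM oxytocin as 100% · Evaluation – normalized max/min fluorescence ratio, % activation · Timing – 6 min pre-incubation, 100 s read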
# TAAR1 agonist: agonists of human TAAR1; CHO RD-HGA16 TAAR1, Fluo-8 calcium fluorescence; vehicle wells 0%, saturating PEA agonist 100%; activation, % at 3 µM; actives 0.99% (n = 360,000); AID 624467;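 active = activation above the mean activation of all test compounds in the run plus 3 SD, cut at about 38% in these data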
#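 Assay system – CHO-derived RD-HGA16 cells with stable Gα16 and human TAAR1 · Compound dosing – one-point dosing at 3 µM (nominal) · Incubation – 17-24 h seeding, 75 min 37 °C dye, 30 min RT · Measured by – kinetic Fluo-8 calcium fluorescence · Control set – DMSO vehicle as 0%, PEA at EC100 as 100% · Repeats – single well for each compound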
# TAAR1 ag conf: confirmation of human TAAR1 agonists | AID 651783 | activation, % at 3 µM | shares compounds with TAAR1 agonist | CHO RD-HGA16 TAAR1, Fluo-8 calcium fluorescence; scaled: DMSO 0%, maximal phenethylamine 100% | actives 82% (n = 2,400);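 active = activation above a cutoff set at the run's mean compound activation plus 3 SD, cut at about 39% in these data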
# Ga16 nonsel ag: counter-screen for TAAR1 agonists: nonselective agonists in parental cells; shares compounds with TAAR1 agonist; CHO-Ga16 parental, Fluo-8 calcium fluorescence; normalized to maximal ATP response, DMSO zero; activation, % at 3 µM; actives 50% (n = 2,400);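 active = activation above the run cutoff, the mean activation over all tested wells plus 3 SD, cut at about 12% in these data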;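 also: 0% = DMSO wells and 100% = maximal ATP response on the peak over basal ratio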
# TAAR1 desens: TAAR1 response desensitization, agonist counter-screen. shares compounds with TAAR1 agonist. CHO RD-HGA16 hTAAR1, Fluo-8 calcium, beta-PEA response inhibition. inhibition, % at 3 µM. actives 46% (n = 2,400);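 active = inhibition above the run cutoff, the mean inhibition of all test compounds plus 3 SD, cut at about 49% in these data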;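 also: beta-PEA stimulus applied at its EC80; loss of beta-PEA calcium signal after compound pretreatment read as receptor desensitization; 0% = DMSO with beta-PEA at EC80 and 100% = DMSO alone without agonist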
# Ga16 nonsel ant: nonselective Ga16 antagonism, counter-screen | inhibition, % at 3 µM | shares compounds with TAAR1 agonist | CHO-Ga16 ATP-induced calcium, Fluo-8 fluorescence | actives 39% (n = 2,400);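 active = inhibition above the plate's mean compound inhibition plus 3 SD, computed per plate, cut at about 22% in these data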;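 also: 0% = EC80 ATP with DMSO and 100% = DMSO wells without ATP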
# An asterisk follows results filed as active; . = not tested or not shown. Only some compounds are listed: those with a hit (about 2.3% of all), similar ones and a draw of the others.
SMILES,V1aR counter,OXTR agonist,TAAR1 antagonist,OXTR potentiator,TAAR1 agonist,TAAR1 ag conf,Ga16 nonsel ag,TAAR1 desens,Ga16 nonsel ant
O=S(=O)(c1ccc(NC(=S)NCCc2ccccc2)cc1)N1CCOCC1,10.8,7.7,14.6,-10.9,74.2*,85.7*,13.0*,65.3*,26.4*
O=C(NCc1ccc(F)cc1)c1cc(C2CCCN(C(=O)CCCc3ccccc3)C2)on1 (stereo unspecified),.,.,-10.6,.,-0.8,.,.,.,.
COc1ccc(OCC(=O)NNC(=S)NC(=O)C2CCCCC2)cc1,1.7,0.8,28.3,-6.0,65.1*,77.8*,50.5*,37.9,35.7*
Cc1[nH]c(C)c(S(=O)(=O)NCCc2ccccc2)c1C(=O)N1CCCCC1,-0.8,0.3,-9.9,-7.6,52.9*,18.6,0.7,-1.1,2.1
COC(=O)c1cnn(-c2ccc(F)cc2F)c1/C=N/NC(N)=S,-0.4,-0.9,-24.8,3.8,2.2,.,.,.,.
O=C(CCN1C(=O)C2CCCCC2C1=O)Nc1nc(-c2ccc(F)c(F)c2)cs1 (stereo unspecified),4.2,3.4,38.2,-10.1,15.7,.,.,.,.
COc1cccc(C(=O)N[C@H](C(=O)N2CCC[C@H]2C(=O)NCCc2ccccc2Cl)C(C)C)c1,.,.,77.6*,.,71.2*,85.1*,3.6,94.6*,7.6
Nc1nonc1-n1nnc(C(=O)N/N=C/c2cccs2)c1-c1ccc2c(c1)OCO2,51.6*,35.1*,66.1*,-11.9,141.3*,122.5*,81.4*,65.0*,27.7*
COc1ccc(C2C(C(=O)Nc3cc(OC)c(OC)c(OC)c3)c3ccccc3C(=O)N2C)cc1OC (stereo unspecified),0.6,-0.2,12.6,2.6,0.1,.,.,.,.
COc1ccc(C[C@@H]2CN3C(=NC[C@@H]3C)N2CCNC(=O)c2ccc(C)c(Br)c2)cc1,-0.1,-1.1,4.2,-3.9,44.7*,53.9*,14.7*,6.2,10.8
O=S(=O)(c1ccccc1)c1nc(-c2ccc(Cl)cc2)oc1NCCCN1CCOCC1,.,.,-17.4,.,4.2,.,.,.,.
C=CCN1C(=O)/C(=C/c2ccc(OCC(=O)O)cc2)S/C1=N/c1nccs1,-0.1,-2.2,-8.2,-1.6,7.6,.,.,.,.
COc1ccc(OC)c(CCNC(=O)Cc2ccc(NC(=O)C3=C(C)OCCS3)cc2)c1,.,.,-13.7,.,-0.7,.,.,.,.
O=c1[nH]c(=O)n(-c2ccccc2)c2c1C(C(F)(F)F)(C(F)(F)F)N=C(CCC1CCCCC1)N2,1.6,4.4,-2.2,-4.7,47.4*,100.9*,70.5*,95.4*,51.6*
COc1cc(CNC[C@H]2O[C@@H](n3cc(C)c(=O)[nH]c3=O)C[C@@H]2O)ccc1OCc1cccc(Cl)c1,.,.,-18.2,.,0.5,.,.,.,.
CC1=C(C(=O)Nc2cccc(C(=O)NC3CCCC(C)C3C)c2)SCCO1 (stereo unspecified),6.7,4.4,2.3,-6.8,4.3,.,.,.,.
CC(/C=N/NC(=O)c1cc(-c2cccnc2)nc2c1c(C)nn2-c1ccccc1)=C\c1ccccc1,0.1,-0.7,37.2,-3.9,6.1,.,.,.,.
Cc1ccc(OCC(=O)Nc2ccc(S(=O)(=O)N(C)C3CCN(C)CC3)cc2)c(C)c1,8.1,8.1,-13.8,-4.9,14.3,.,.,.,.
Cc1nc(NCCc2ccccc2)c2nnn(Cc3ccccc3)c2n1,-0.3,-2.5,44.7,-4.4,51.2*,76.6*,15.0*,45.1,2.3
NC[C@@H]1O[C@H](C23CC4CC(CC(C4)C2)C3)Cc2c1ccc(O)c2O,6.5,1.1,71.1*,-12.9,67.9*,108.8*,12.8*,88.2*,28.8*
O=C(C(=O)N1CCc2ccccc2C1)c1cn(CC(=O)N2CCCCC2)c2ccccc12,0.4,-2.0,70.2*,3.0,80.1*,102.0*,2.4,86.2*,12.2
CCOc1ccc2noc3c2c1C(=O)c1ccccc1-3,75.1*,59.4*,42.9,-14.2,68.5*,26.2,35.6*,28.5,40.5*
CCOC(=O)NC(NCCc1ccccc1)(C(F)(F)F)C(F)(F)F,0.5,-0.9,86.7*,-0.4,87.3*,97.9*,14.8*,87.4*,-8.0
Nc1ccc(C#Cc2ccc3c(=O)c4ccccc4oc3c2)cc1,0.6,-0.3,13.3,-7.8,1.9,.,.,.,.
Cc1nccn1CC(=O)N/N=C/c1ccccc1O,-0.6,1.6,-14.6,-1.4,59.4*,63.5*,3.1,11.7,1.5
SMILES,V1aR counter,OXTR agonist,TAAR1 antagonist,OXTR potentiator,TAAR1 agonist,TAAR1 ag conf,Ga16 nonsel ag,TAAR1 desens,Ga16 nonsel ant
Cc1cccc(C(=O)OCC(=O)c2ccc3c(c2)NC(=O)CO3)c1,4.7,6.5,46.5,-3.3,9.8,.,.,.,.
CCCCN(C)C1=CC2=CC(=C(C#N)C#N)CCC2CC1 (stereo unspecified),872.5*,771.0*,107.9*,-23.0,992.4*,762.6*,872.4*,106.3*,102.9*
Cn1c(=O)c(NCCc2ccccc2)c2c3c(cccc31)C(=O)c1ccccc1-2,278.6*,213.3*,103.7*,-16.5,407.3*,346.4*,305.1*,103.3*,95.4*
Cc1ccc(-c2c(C(=O)N/N=C/c3ccc(OC(C)C)cc3)nnn2-c2nonc2N)cc1,36.6*,30.5*,70.2*,2.9,130.5*,124.7*,94.3*,57.2*,45.6*
NNC(=S)NCCc1ccccc1,0.1,0.1,.,4.3,.,.,-0.4,.,4.2
O=C1OC(N2CCN(C(=O)c3ccco3)CC2)c2ccccc21 (stereo unspecified),0.4,0.1,10.9,-3.6,51.6*,65.5*,0.4,16.6,8.2
Cc1c(C(=O)NCc2ccc([N+](=O)[O-])cc2)sc(=O)n1Cc1ccc2c(c1)OCO2,.,.,74.3*,.,104.5*,106.1*,62.7*,81.1*,48.7*
CCNC(=O)COc1ccc(F)cc1C(=O)c1cnn(-c2ccccc2)c1,3.1,1.4,2.6,-8.7,0.3,.,.,.,.
O=S(=O)(NC1=NCCC1)c1cccc(NC(=S)NCCc2ccccc2)c1,0.7,0.0,-5.0,-5.3,62.4*,11.5,3.7,6.2,8.0
Cc1ccc(C)c2[nH]c(=O)c(C(c3nnnn3Cc3ccco3)N3CCc4ccccc4C3)cc12 (stereo unspecified),0.6,0.8,44.5,-8.0,52.2*,58.5*,3.0,7.4,5.3
COC(=O)[C@@]1(Cc2ccc(F)cc2)[C@H]2c3cc(C(=O)N4CCCC4)n(CCc4ccccn4)c3C[C@H]2CN1C(=O)c1ccccc1,5.0,8.4,15.9,0.3,88.1*,52.9*,13.8*,2.0,15.7
